Data on 19 molecules can be found in ChEMBL document CHEMBL4673212, “Investigation of synergistic antimicrobial effects of the drug combinations of meropenem and 1,2-benzisoselenazol-3(2H)-one derivatives on carbapenem-resistant Enterobacteriaceae producing NDM-1” (Eur J Med Chem, 2018).

Series [1] is described as follows: Inhibition of recombinant bacterial NDM-1 by fluorogenic assay. On the set-up: species or system Bacteria.
Series [2] can be described thus: Competitive inhibition of recombinant bacterial His6-tagged TEV protease site linked NDM-1 (32 to […] residues) expressed in Escherichia coli BL21 (DE3). On the set-up: species or system Bacteria.
The nature of series [3]: Covalent inhibition of bacterial NDM-1. On the set-up: species or system Bacteria.
Series [4] has as its system Escherichia coli. Kind of series: Synergistic antibacterial activity against Escherichia coli TG1 transformed with IncX3 plasmid expressing blaNDM-1 assessed as ratio of negative logarithm of fractional inhibitory concentration index to non-hydrogen atom in presence of meropenem incubated for overnight by CLSI protocol based assay. In kind it is functional. Conditions: time 12 hrs. In outline: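 In E. coli TG1 carrying the IncX3 blaNDM-1 plasmid, the FIC index was taken from overnight CLSI-based MICs of compound, meropenem and their 1:1 mass mixture, read by eye. Synergistic efficiency = −ln(FIC index) divided by the number of non-hydrogen atoms. At least triplicate assays.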

Series [5] deals with Escherichia coli. Kind of series: Synergistic antibacterial activity against Escherichia coli TG1 transformed with IncX3 plasmid expressing blaNDM-1 assessed as fractional inhibitory concentration index in presence of meropenem incubated for overnight by CLSI protocol based assay. In kind it is functional. The conditions noted are these: time 12 hrs. Summed up:
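FIC index from MICs of compound alone, meropenem alone, and the 1:1 (mass) compound–meropenem combination, read by eye after overnight incubation in a CLSI-based assay. FIC index = MICcombo/MICcpd + MICcombo/MICMem. FIC index ≤0.5 counted as synergy. At least triplicate assays. Clinical NDM-1 isolates for 17-39; E. coli TG1 carrying the IncX3 blaNDM-1 plasmid for 15.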

Series [6] deals with Escherichia coli. Kind of series: Potentiation of meropenem-induced antibacterial activity against Escherichia coli TG1 transformed with IncX3 plasmid expressing blaNDM-1 assessed as bacterial growth inhibition by measuring meropenem MIC incubated for overnight by CLSI protocol based assay. In kind it is functional. Conditions: time 12 hrs.
The nature of series [7]: Growth inhibition of Escherichia coli TG1 transformed with IncX3 plasmid expressing blaNDM-1 incubated for overnight by CLSI protocol based assay. The conditions noted are these: 12 h.
Series [8] in a line: Inhibition of bacterial VIM-1. On the set-up: species or system Bacteria.

Values after ≈ are worked out from the molar mass of the structure shown.

By IC50 is commonly meant the concentration at which inhibition is half-maximal. Regarding `NCCNCc1ccc(C(=O)N[C@H]2Cc3cccc(C(=O)O)c3O[B-]2(O)O)cc1`, the IC50 in series [1] was 0.004 µM.

Turning to `O=C(O)[C@H]1CCCCN1C(=O)C(CS)Cc1ccccc1` (mixture of isomers), the IC50 in series [2] stood at 0.7 µM.

Take `N[C@@H](C(=O)N[C@@H]1C(=O)N2C(C(=O)O)=C(Cl)CS[C@H]12)c1ccccc1` [CEFACLOR ANHYDROUS]: in series [3], the Ki is 2300 µM.

In the case of `O=C(NCCn1[se]c2ccccc2c1=O)c1ccc(F)cc1F`, in series [4], the Ratio is recorded as 0.013. Besides, the “fractional inhibitory concentration index (FICI)” value in series [5] turned out to be 0.75. In addition, the MIC in series [6] is 32 µg/mL; in series [7], “>= 128 ug ml-1”.

Regarding `O=C(O)[C@@H]1SC[C@H]2CS[C@H](CS)N21`, the IC50 in series [8] came to 23 µM.

As for `O=C(O)Cn1[se]c2ccccc2c1=O`, the Ratio in series [4] turned out to be 0.091. Also, the “fractional inhibitory concentration index (FICI)” value in series [5] is recorded as 0.281. The MIC was determined as 2 µg/mL in series [6] and 8 µg/mL (≈ 31.2 µM) in series [7].

Take `O=c1c2ccccc2[se]n1Cc1ccccc1`: the Ratio in series [4] is 0.058. The “fractional inhibitory concentration index (FICI)” value in series [5] came to 0.375. Besides, the MIC in series [6] came to 8 µg/mL; in series [7], 32 µg/mL (≈ 111 µM).

With `O=C(O)c1cccc(-n2[se]c3ccccc3c2=O)c1`, the Ratio in series [4] came to 0.052. Further, in series [5], the “fractional inhibitory concentration index (FICI)” value stood at 0.375. Also, the MIC in series [6] amounted to 8 µg/mL; in series [7], 32 µg/mL (≈ 101 µM).

Regarding `COc1ccc(-n2[se]c3ccccc3c2=O)cc1`, in series [4], the Ratio is listed as 0.054. In series [5], the “fractional inhibitory concentration index (FICI)” value turned out to be 0.375. Besides, the MIC in series [6] is 16 µg/mL; in series [7], “>= 128 ug ml-1”.

Consider `O=C(NCCn1[se]c2ccccc2c1=O)c1ccccc1`, for which the Ratio in series [4] is 0.047. Further, the “fractional inhibitory concentration index (FICI)” value in series [5] is 0.375. Moreover, the MIC is 16 µg/mL in series [6] and “>= 128 ug ml-1” in series [7].

`O=C(NCCn1[se]c2ccccc2c1=O)c1cccs1`: the Ratio in series [4] was 0.084. Besides, the “fractional inhibitory concentration index (FICI)” value in series [5] is given as 0.188. Also, the MIC in series [6] was 8 µg/mL; in series [7] it was “>= 128 ug ml-1”.

As to `COc1ccc(Cn2[se]c3ccccc3c2=O)cc1`, the Ratio in series [4] turned out to be 0.088. In addition, the “fractional inhibitory concentration index (FICI)” value in series [5] worked out at 0.188. Also, the results for the MIC in series [6] and in series [7] were 8 µg/mL and “>= 128 ug ml-1”, respectively.

As to `COc1cccc(C(=O)n2[se]c3ccccc3c2=O)c1`, the Ratio in series [4] was determined as 0.084. The “fractional inhibitory concentration index (FICI)” value in series [5] turned out to be 0.188. The MIC in series [6] was 8 µg/mL; in series [7], “>= 128 ug ml-1”.

Turning to `O=c1c2ccccc2[se]n1-c1ccncc1`, the Ratio in series [4] is reported as 0.018. Further, the “fractional inhibitory concentration index (FICI)” value in series [5] is listed as 0.75. The MIC is 32 µg/mL in series [6] and “>= 128 ug ml-1” in series [7].

Take `CC(C)(CC(=O)NCCn1[se]c2ccccc2c1=O)C(F)(F)F`: in series [4], the Ratio is 0.073. For the same molecule, the “fractional inhibitory concentration index (FICI)” value in series [5] is 0.188. Further, the MIC in series [6] was 8 µg/mL; in series [7], “>= 128 ug ml-1”.

With `CC1CN(CCn2[se]c3ccccc3c2=O)CC(C)O1` (centres undefined), the Ratio in series [4] is listed as 0.049. In addition, in series [5], the “fractional inhibitory concentration index (FICI)” value amounted to 0.375. In addition, the values for the MIC in series [6] and in series [7] were 16 µg/mL and “>= 128 ug ml-1”, respectively.

For `O=C1N[Se]c2ccccc2C(=O)N1`, the Ratio in series [4] worked out at 0.107. In series [5], the “fractional inhibitory concentration index (FICI)” value came out at 0.25. Further, the results for the MIC in series [6] and in series [7] were 8 µg/mL and 64 µg/mL (≈ 265 µM), respectively.

As to `O=c1c2ccccc2[se]n1S(=O)(=O)c1ccc(Cl)cc1`, the Ratio in series [4] is recorded as 0.049. For the same molecule, in series [5], the “fractional inhibitory concentration index (FICI)” value came to 0.375. Further, the MIC in series [6] was 16 µg/mL; in series [7], “>= 128 ug ml-1”.

As to `O=c1c2ccccc2[se]n1Cc1cccc(N2CCCCC2)c1`, the Ratio in series [4] was 0.043. Further, the “fractional inhibitory concentration index (FICI)” value in series [5] worked out at 0.375. The values for the MIC in series [6] and in series [7] were 16 µg/mL and “>= 128 ug ml-1”, respectively.
